According to ChEMBL document CHEMBL1137696, “Preparation and in vitro evaluation of benzylsulfanyl benzoxazole derivatives as potential antituberculosis agents” (2009):
≈ marks a conversion by molar mass, not a printed value. Calls of active or inactive are those of the source. No cut-off for these calls is given here.

What was measured:
[1] = test system: Mycobacterium kansasii; test: Antimycobacterial activity against Mycobacterium kansasii 6509/96 after 14 days by micromethod; format: functional; conditions: 6509/96, 336 h
Outline: (§1)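 Micromethod MIC in Šula semisynthetic medium, with compounds added as DMSO solutions at 1000, 500, 250, 125, 62, 32, 16, 8, 4 and 2 µmol/L. Cultures were incubated at 37 °C, and M. kansasii was read at 7, 14 and 21 days. MIC is the lowest concentration at which mycobacterial growth was inhibited. INH served as standard. Strain 6509/96 was a clinical isolate.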

[2] = test system: L929; test: Growth inhibition of mouse L929 cells; format: functional
Outline: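 Antiproliferative assay on adherent L-929 monolayers exposed to 10 concentrations of compound. Cells were fixed with glutaraldehyde, stained with 0.05% methylene blue for 15 min, washed, and the dye eluted with 0.33 N HCl. OD was read at 630 nm, and GI50 is the concentration giving 50% growth inhibition.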

[3] = test system: Mycobacterium tuberculosis; test: Antimycobacterial activity against Mycobacterium tuberculosis CNCTC My 331/88 after 14 days by micromethod; format: functional; conditions: CNCTC My 331/88, 336 h
Outline: (§2)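 MIC by micromethod in Šula semisynthetic medium. Compounds added as DMSO solutions at 1000, 500, 250, 125, 62, 32, 16, 8, 4 and 2 µmol/L. Incubated at 37 °C and read at 14 and 21 days. MIC taken as the lowest concentration that inhibited mycobacterial growth, expressed in µmol/L. INH run as standard. Strains from CNCTC.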

[4] = test system: Mycobacterium avium; test: Antimycobacterial activity against Mycobacterium avium CNCTC My 330/88 after 21 days by micromethod; format: functional; conditions: CNCTC My 330/88, 504 h; outline: as §2
[5] = test system: Mycobacterium kansasii; test: Antimycobacterial activity against Mycobacterium kansasii 6509/96 after 7 days by micromethod; format: functional; conditions: 6509/96, 168 h; outline: as §1
[6] = test system: Mycobacterium tuberculosis; test: Antimycobacterial activity against Mycobacterium tuberculosis CNCTC My 331/88 after 21 days by micromethod; format: functional; conditions: CNCTC My 331/88, 504 h; outline: as §2
[7] = test system: K562; test: Growth inhibition of human K562 cells; format: functional
Outline: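 K-562 suspension cultures in microplates were exposed to 10 concentrations of compound. Each well was diluted 1:50 in CASYTON and counted with a CASY 1 electronic cell analyzer (150 µm aperture), using the mean of three successive 0.4 mL counts. GI50 is the point where the concentration-response curve of cell counts/mL relative to control crosses the 50% line.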

[8] = test system: Mycobacterium kansasii; test: Antimycobacterial activity against Mycobacterium kansasii CNCTC My 235/80 after 14 days by micromethod; format: functional; conditions: CNCTC My 235/80, 336 h; outline: as §1
[9] = test system: Mycobacterium kansasii; test: Antimycobacterial activity against Mycobacterium kansasii CNCTC My 235/80 after 7 days by micromethod; format: functional; conditions: CNCTC My 235/80, 168 h; outline: as §1
[10] = test system: Mycobacterium kansasii; test: Antimycobacterial activity against Mycobacterium kansasii CNCTC My 235/80 after 21 days by micromethod; format: functional; conditions: CNCTC My 235/80, 504 h; outline: as §1
[11] = test system: HeLa; test: Cytotoxicity against human HeLa cells; format: functional
Outline: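 Adherent HeLa monolayers were incubated with 10 concentrations of compound, then glutaraldehyde-fixed and stained with 0.05% methylene blue for 15 min. After gentle washing, the stain was eluted with 0.33 N HCl and absorbance read at 630 nm. CC50 is the concentration causing 50% cytotoxic (lytic) effect.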

[12] = test system: Mycobacterium avium; test: Antimycobacterial activity against Mycobacterium avium CNCTC My 330/88 after 14 days by micromethod; format: functional; conditions: CNCTC My 330/88, 336 h; outline: as §2
[13] = test system: Mycobacterium kansasii; test: Antimycobacterial activity against Mycobacterium kansasii 6509/96 after 21 days by micromethod; format: functional; conditions: 6509/96, 504 h; outline: as §1
[14] = test system: Tetranychus urticae; test: Insecticidal activity against glasshouse red spider mite larvae; format: functional, organism-based
[15] = test system: Tetranychus urticae; test: Insecticidal activity against glasshouse red spider mite egg; format: functional

| Structure (SMILES) | MIC [1] [µM] | GI50 [2] [µg/mL] | MIC [3] [µM] | MIC [4] [µM] | MIC [5] [µM] | MIC [6] [µM] | GI50 [7] [µg/mL] | MIC [8] [µM] | MIC [9] [µM] | MIC [10] [µM] | CC50 [11] [µg/mL] | MIC [12] [µM] | MIC [13] [µM] | Activity [14] | Activity [15] |
| --- | --- | --- | --- | --- | --- | --- | --- | --- | --- | --- | --- | --- | --- | --- | --- |
| O=[N+]([O-])c1cc(CSc2nc3ccccc3o2)cc([N+](=O)[O-])c1 | 8 (≈ 2.65 µg/mL) | 22.4 (≈ 67.6 µM) | 8 (≈ 2.65 µg/mL) | > 32 | 4 (≈ 1.33 µg/mL) | 8 (≈ 2.65 µg/mL) | 9.2 (≈ 27.8 µM) | 4 (≈ 1.33 µg/mL) | 2 (≈ 0.663 µg/mL) | 4 (≈ 1.33 µg/mL) | > 50 | > 16 | 8 (≈ 2.65 µg/mL) | – | – |
| Clc1ccc(CSc2nc3ccccc3o2)cc1 | 62 (≈ 17.1 µg/mL) | – | 250 (≈ 68.9 µg/mL) | 62 (≈ 17.1 µg/mL) | 32 (≈ 8.82 µg/mL) | > 500 | – | 62 (≈ 17.1 µg/mL) | 32 (≈ 8.82 µg/mL) | 125 (≈ 34.5 µg/mL) | – | 62 (≈ 17.1 µg/mL) | 125 (≈ 34.5 µg/mL) | Active | Active |
| O=[N+]([O-])c1ccc(CSc2nc3ccccc3o2)c([N+](=O)[O-])c1 | 8 (≈ 2.65 µg/mL) | > 50 | 8 (≈ 2.65 µg/mL) | > 32 | 4 (≈ 1.33 µg/mL) | 8 (≈ 2.65 µg/mL) | 10.4 (≈ 31.4 µM) | 4 (≈ 1.33 µg/mL) | 4 (≈ 1.33 µg/mL) | 4 (≈ 1.33 µg/mL) | 45.1 (≈ 136 µM) | > 16 | 8 (≈ 2.65 µg/mL) | – | – |
